Test results as given in article PMC2248718 (The Journal of General Physiology, 2008).
Values belong to the compound of their own block, whether it stands above or below them.

Legend:
[1] = biological target: wild-type SUR2A/Kir6.2 KATP channels expressed in HEK293 cells (UniProt P70170+Q14654); assay: Inside-out patch-clamp of recombinant wild-type KATP channels; assay type: cell-based; details: WT
[2] = biological target: SUR2A entire deletion (Δ948–962)/Kir6.2 KATP channels expressed in HEK293 cells (UniProt P70170+Q14654, DEL948-962); assay: Inside-out patch-clamp of entire ED deletion KATP channels; assay type: cell-based; details: glyburide 10 μM, monophasic response
[3] = tested on: SUR2A entire Q/N mutant/Kir6.2 KATP channels expressed in HEK293 cells; assay: Inside-out patch-clamp of entire Q/N mutant KATP channels; assay type: cell-based; details: glyburide 10 μM
[4] = tested on: ED mutant SUR2A/Kir6.2 channels; assay: Inside-out patch-clamp of ED domain mutant KATP channels; assay type: cell-based; details: ED mutants; 300 μM MgADP, channels inhibited by 300 μM ATP
Summary of the method: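 SUR2A (wild type or ED-mutated) was transiently cotransfected with Kir6.2 (5 μg:1 μg, plus 0.5 μg GFP reporter) into HEK293 cells grown in DMEM/10% FBS/2 mM glutamine, and recorded 48–72 h later. Inside-out patches at −60 mV, 32 ± 1°C. Pipette (mM): KCl 140, CaCl₂ 1, MgCl₂ 1, HEPES-KOH 5, pH 7.3. Bath (mM): KCl 140, MgCl₂ 1, EGTA 5, HEPES-KOH 5, pH 7.3, with nucleotides and drugs added.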

[5] = biological target: wild-type SUR2A (NBD1) coexpressed with Kir6.2, HEK293 membranes (Mus musculus, UniProt P70170); assay: 8-azido-[γ-32P]ATP photoaffinity labeling, post-incubation with ADP, wild type; assay type: binding; details: WT; MgADP titration 0.05 to 1.0 mM
[6] = tested on: ED-mutated SUR2A (entire deletion and Q/N mutants) coexpressed with Kir6.2, HEK293 membranes; assay: 8-azido-[γ-32P]ATP photoaffinity labeling, post-incubation with ADP, ED mutants; assay type: binding; details: ED-mutated constructs; MgADP 0.05 to 1.0 mM

- Pattern of glyburide blockade in the presence of MgADP ([1]; glyburide 10 μM, 300 μM MgADP): both phases were blunted
- Fast phase: instantaneous blockade, fraction of the channel population ([1]; glyburide 10 μM, no nucleotides): 59 ± 11%
- Slow phase: gradual dissipation of channel activity ([1]; glyburide 10 μM, no nucleotides, within 2–3 min): 93 ± 3%
- Glyburide-induced reduction in overall channel activity [2]: 21 ± 5%
SMILES: COc1ccc(Cl)cc1C(=O)NCCc1ccc(S(=O)(=O)NC(=O)NC2CCCCC2)cc1 [glyburide]
- Profile of glyburide inhibition in the presence of AMP-PNP ([1]; glyburide 10 μM, AMP-PNP 50 μM): indistinguishable from the effect of glyburide in the absence of nucleotides
- Glyburide responsiveness compared with wild type [3]: reduced glyburide responsiveness

- Channel activity reversed by pinacidil against ATP inhibition ([1]; 50 μM pinacidil, 300 μM ATP, relative to activity in the absence of nucleotides): close to the maximum level
SMILES: CC(N/C(=N\C#N)Nc1ccncc1)C(C)(C)C (centres unmarked) [pinacidil]

- Reversal of ATP-induced channel inhibition by MgADP ([1]; 300 μM MgADP, channels inhibited by 300 μM ATP): readily reversed
- MgADP concentration at maximum increase of 8-azido-[γ-32P]ATP labeling [5]: 500 µM
SMILES: Nc1ncnc2c1ncn2[C@@H]1O[C@H](COP(=O)([O-])OP(=O)([O-])O)[C@@H](O)[C@H]1O.[Mg+2] [MgADP]
- Reversal of ATP-induced channel inhibition by MgADP [4]: unable to reverse such inhibition
- Effect of MgADP on 8-azido-[γ-32P]ATP labeling [6]: did not affect labeling
